Test results as given in ChEMBL document CHEMBL1123062, “Relationship between structure and antineoplastic activity of (arylsulfonyl)hydrazones of 4-pyridinecarboxaldehyde” (1985).

Experiments:
[1] = system: P388; experiment: Compound was evaluated for antitumor activity in mice (control group) bearing P388 leukemic cells from average survival time; assay type: functional, Mus musculus
How it was run: (§1)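 Ascites forms of Sarcoma 180 or P388 leukemia carried in CDF-1 mice. Recipients were implanted from donors with 7-day tumor growth. Compound given once daily for six consecutive days starting 24 h after implantation, with a tested range of 50–200 mg/kg per day. Hydrochloride salt solutions were adjusted to pH 6.5–7.0. Survival time was averaged, days ± SE. Body weight was tracked as a toxicity indicator.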

[2] = system: P388; experiment: Compound was evaluated for antitumor activity in mice bearing P388 leukemic cells from average survival time; assay type: functional, Mus musculus; how it was run: as §1
[3] = system: P388; experiment: Compound was evaluated for average change in body weight from onset to the termination of drug therapy in mice bearing P388 leukemic cells; assay type: functional, Mus musculus
How it was run: (§2)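 Ascitic Sarcoma 180 or P388 leukemia carried in CDF-1 mice; recipients transplanted from donors bearing 7-day tumors. Compound given once daily for six consecutive days from 24 h after implantation, over 50–200 mg/kg per day; hydrochloride salt solutions adjusted to pH 6.5–7.0. Mice weighed; % body-weight change onset to end of therapy taken as host toxicity; maximum effective daily dose reported from survival prolongation.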

[4] = system: P388; experiment: Maximum effective daily dose required to inhibit the tumors of P388 leukemia; assay type: functional, Mus musculus; how it was run: as §2
[5] = species: Mus musculus; experiment: Ratio of average survival time of treated to control mice bearing P388 leukemia; assay type: functional
How it was run: (§3)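 In CDF-1 mice bearing ascitic P388 leukemia or Sarcoma 180 from 7-day donors, dosing ran once daily for six days from 24 h post-implant (range 50–200 mg/kg/day; HCl salts adjusted to pH 6.5–7.0). % T/C was the average survival time of treated over control animals × 100, reported at the maximum effective daily dose.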

[6] = species: Mus musculus; experiment: Ratio of average survival time of treated to control mice bearing sarcoma 180 ascites cells; assay type: functional; how it was run: as §3
[7] = species: Mus musculus; experiment: Average change in body weight from onset to the termination of drug therapy in mice bearing sarcoma 180 ascites cells; assay type: functional; how it was run: as §2
[8] = Maximum effective daily dose required to inhibit the tumors of sarcoma 180 ascites cells; assay type: functional, Mus musculus; how it was run: as §2
[9] = Compound was evaluated for antitumor activity in mice bearing sarcoma 180 ascites cells and average survival time; assay type: functional, Mus musculus; how it was run: as §1
[10] = Compound was evaluated for antitumor activity in mice (control group) bearing sarcoma 180 ascites cells and average survival time; assay type: functional, Mus musculus; how it was run: as §1
[11] = Compound was evaluated for antitumor activity in mice (control group) bearing sarcoma 180 ascites cells from average survival time; assay type: functional, Mus musculus; how it was run: as §1
[12] = Compound was evaluated for antitumor activity in mice bearing sarcoma 180 ascites cells from average survival time; assay type: functional, Mus musculus; how it was run: as §1
[13] = system: P388; experiment: Compound was evaluated for antitumor activity in mice bearing P388 leukemic cells, and average change in body weight from onset to the termination of therapy; assay type: functional, Mus musculus; how it was run: as §2
[14] = system: P388; experiment: Compound was evaluated for antitumor activity in mice bearing P388 leukemic cells, and average change in body weight from onset to the termination of drug therapy; assay type: functional, Mus musculus; how it was run: as §2
[15] = system: P388; experiment: Compound was evaluated for antitumor activity in mice (control group) bearing P388 leukemic cells and average survival time; assay type: functional, Mus musculus; how it was run: as §1
[16] = system: P388; experiment: Compound was evaluated for antitumor activity in mice bearing P388 leukemic cells and average survival time; assay type: functional, Mus musculus; how it was run: as §1
[17] = Compound was evaluated for average change in body weight from onset to the termination of drug therapy in mice bearing sarcoma 180 ascites cells; assay type: functional, Mus musculus; how it was run: as §2

| Compound | Time [1] [days] | Time [2] [days] | Weight change [3] [%] | Dose [4] [mg/kg] | T/C [5] [%] | T/C [6] [%] | Weight change [7] [%] | Dose [8] [mg/kg] | Time [9] [days] | Time [10] [days] | Time [11] [days] | Time [12] [days] | Weight change [13] [%] | Weight change [14] [%] | Time [15] [days] | Time [16] [days] | Change of weight [17] [%] |
| --- | --- | --- | --- | --- | --- | --- | --- | --- | --- | --- | --- | --- | --- | --- | --- | --- | --- |
| Cc1cc(C)c(S(=O)(=O)N/N=C/c2ccc([N+](=O)[O-])cc2)c(C)c1.Cl | 14.2 | 17.2 | -3.5 | 150 | 121 | 231 | -10.2 | 100 | 26.4 | 11.4 |  |  |  |  |  |  |  |
| CN(/N=C/c1ccncc1)S(=O)(=O)c1ccc(Cl)cc1.Cl |  |  |  |  |  | 110 | -4.2 | 100 |  |  | 14.6 | 16 |  |  |  |  |  |
| CC(=O)Nc1ccc(S(=O)(=O)N/N=C/c2ccncc2)cc1.Cl | 14.6 | 17.6 |  | 150 | 121 | 288 | -5.2 | 150 |  |  | 11.8 | 34 | -3.1 |  |  |  |  |
| COc1ccc(S(=O)(=O)N/N=C/c2ccncc2)cc1OC.Cl | 14.8 | 17.6 |  | 100 | 119 | 278 | -9.1 | 200 |  |  | 11.8 | 32.8 |  | -3 |  |  |  |
| O=[N+]([O-])c1ccc(/C=N/NS(=O)(=O)c2ccc(Cl)cc2)cc1 |  |  | -2.4 | 200 | 107 | 189 | -16 | 100 | 28.4 | 15 |  |  |  |  | 14.2 | 15.2 |  |
| Cc1ccc(S(=O)(=O)N/N=C/c2ccc([N+](=O)[O-])cc2)cc1.Cl | 14.2 | 15.2 | -3 | 200 | 107 | 197 | -17.4 | 100 |  |  | 15 | 29.6 |  |  |  |  |  |
| Cl.O=[N+]([O-])c1ccc(/C=N/NS(=O)(=O)c2ccccc2)cc1 |  |  |  | 150 | 104 | 182 | -12.1 | 150 | 20.8 | 11.4 |  |  | -0.1 |  | 14.2 | 14.8 |  |
| Cl.O=S(=O)(N/N=C/c1ccncc1)c1ccc(Cl)cc1 | 14.8 | 16.6 |  | 200 | 112 | 242 | -5.4 | 150 |  |  | 11.8 | 28.6 | -5.4 |  |  |  |  |
| Cc1ccc(S(=O)(=O)N/N=C/c2ccncc2)cc1.Cl |  |  |  | 150 | 118 | 249 | -14.5 | 100 | 36.4 | 14.6 |  |  | -7.6 |  | 14.6 | 17.2 |  |
| Cc1cc(C)c(S(=O)(=O)N/N=C/c2ccncc2)c(C)c1.Cl |  |  | -2.2 | 100 | 129 | 239 | -8.4 | 50 | 34 | 14.2 |  |  |  |  | 14.6 | 18.8 |  |
| Cl.O=S(=O)(N/N=C/c1ccncc1)c1ccccc1 | 14.6 | 18 | -3.1 | 150 | 123 | 225 | -8.6 | 100 | 32 | 14.2 |  |  |  |  |  |  |  |
| Cc1ccc(S(=O)(=O)N/N=C/c2ccncc2)cc1 |  |  |  |  |  | 222 | -16.7 | 100 |  |  | 14.6 | 32.4 |  |  |  |  |  |
| COc1ccc(S(=O)(=O)N/N=C/c2ccncc2)cc1.Cl |  |  | 0.7 | 150 | 123 | 218 | -10.7 | 100 | 31 | 14.2 |  |  |  |  | 14.6 | 18 |  |
| Cl.O=[N+]([O-])c1ccc(S(=O)(=O)N/N=C/c2ccncc2)cc1 |  |  |  | 200 | 128 | 328 | -8.1 | 75 | 37.4 | 11.4 |  |  | -7.5 |  | 13.8 | 17.6 |  |
| COc1ccc(S(=O)(=O)N/N=C/c2ccc([N+](=O)[O-])cc2)cc1.Cl |  |  | -5.7 | 200 | 99 | 159 | -19 | 100 | 23.8 | 15 |  |  |  |  | 14.8 | 14.6 |  |
| C/C(=N\NS(=O)(=O)c1c(C)cc(C)cc1C)c1ccncc1 |  |  |  |  |  | 123 |  | 100 |  |  | 16.8 | 20.6 |  |  |  |  | 3.2 |
| CC(C)c1cc(C(C)C)c(S(=O)(=O)N/N=C/c2ccncc2)c(C(C)C)c1.Cl |  |  |  | 200 | 123 | 262 | -3.1 | 200 | 31 | 11.8 |  |  | -0.9 |  | 13.8 | 17 |  |
